Measurements published in publication PMC3577957 (Insect biochemistry and molecular biology, 2012).
Marks after values point to notes of the source that are not given here.

How the values were obtained:
Hv-mEH1 [1] = biological target: T1, Hv-mEH1 (Chloridea virescens, UniProt L7R9X8); test: Fluorescent substrate assay, Hv-mEH1; assay type: biochemical, Heliothis virescens; settings: 50 mM Tris-HCl, pH 8.0, 5 μM substrate (25 μM for CMNGC), 100 μM OTFP, 1% DMSO, 0.1 mg ml^−1 BSA, 30°C
How it was run: (§1)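 Enzyme was microsomal fraction from High Five cells infected with recombinant baculovirus (MOI 0.5, 27°C, 65 h p.i.), solubilized with 0.5% Triton X-100, and taken as the 163,000 xg supernatant. Enzyme was preincubated 5 min with OTFP before α-cyanoester/carbonate epoxide substrate was added. Fluorescence (ex 330/em 465 nm) was read every 30 s for 10 min. Aldehyde product was quantified against a 6-methoxy-2-naphthaldehyde standard curve. No-OTFP controls measured ester hydrolysis. Quadruplicate wells, ≥3 plates.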

[2] = biological target: T2, hmEH (human microsomal EH, EPHX1) (Homo sapiens, UniProt P07099); test: Fluorescent substrate assay, hmEH; assay type: biochemical; settings: 50 mM Tris-HCl, pH 8.0, 5 μM substrate, 100 μM OTFP, 1% DMSO, 0.1 mg ml^−1 BSA, 30°C
T2 sequence (P07099 1-455): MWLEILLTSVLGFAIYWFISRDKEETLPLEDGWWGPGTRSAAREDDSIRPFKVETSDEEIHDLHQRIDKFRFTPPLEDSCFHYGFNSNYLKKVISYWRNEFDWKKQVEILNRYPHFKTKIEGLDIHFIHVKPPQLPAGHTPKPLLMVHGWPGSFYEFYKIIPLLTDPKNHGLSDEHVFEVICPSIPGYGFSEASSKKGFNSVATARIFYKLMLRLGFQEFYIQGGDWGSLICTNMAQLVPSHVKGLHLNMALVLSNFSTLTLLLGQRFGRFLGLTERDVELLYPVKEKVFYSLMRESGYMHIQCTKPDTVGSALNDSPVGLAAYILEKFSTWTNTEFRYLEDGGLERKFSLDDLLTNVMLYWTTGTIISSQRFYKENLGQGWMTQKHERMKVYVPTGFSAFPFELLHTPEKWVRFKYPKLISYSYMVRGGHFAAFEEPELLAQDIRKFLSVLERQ

MsJHEH [3] = biological target: T3, MsJHEH (Manduca sexta, UniProt Q25489); test: Fluorescent substrate assay, MsJHEH; assay type: biochemical; settings: 50 mM Tris-HCl, pH 8.0, 5 μM substrate (25 μM for CMNGC), 100 μM OTFP, 1% DMSO, 0.1 mg ml^−1 BSA, 30°C
T3 sequence (Q25489 1-462): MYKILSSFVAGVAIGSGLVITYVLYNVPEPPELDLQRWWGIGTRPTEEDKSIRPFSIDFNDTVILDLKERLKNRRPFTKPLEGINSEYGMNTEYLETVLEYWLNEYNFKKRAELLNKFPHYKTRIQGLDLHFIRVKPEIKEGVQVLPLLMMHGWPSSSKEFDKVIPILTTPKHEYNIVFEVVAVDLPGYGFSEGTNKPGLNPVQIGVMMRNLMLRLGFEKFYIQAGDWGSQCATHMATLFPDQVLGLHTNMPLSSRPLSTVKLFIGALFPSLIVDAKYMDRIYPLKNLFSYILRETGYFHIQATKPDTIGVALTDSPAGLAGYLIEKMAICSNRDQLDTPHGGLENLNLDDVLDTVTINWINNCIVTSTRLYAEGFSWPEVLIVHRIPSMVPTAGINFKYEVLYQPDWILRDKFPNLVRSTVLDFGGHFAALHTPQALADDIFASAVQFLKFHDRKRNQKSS
How it was run: as §1

Hv-mEH1 [4] = biological target: T1, Hv-mEH1; test: Partition assay with radiolabeled general epoxide substrates, Hv-mEH1; assay type: biochemical, Heliothis virescens; settings: 100 mM sodium phosphate, pH 8.0, 50 μM substrate, 1% ethanol, 0.1 mg ml^−1 BSA, 30°C; corrected for background hydrolysis
How it was run: (§2)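 Microsomal enzyme came from baculovirus-infected High Five cells (MOI 0.5, 65 h p.i., Triton X-100 extract, 163,000 xg supernatant). Partition assay used tritium-labeled cis-stilbene oxide, trans-stilbene oxide or t-DPPO. Enzyme amount was set so at most 15% of substrate was hydrolyzed. Assays were run in triplicate and repeated at least three times. Results are mean ± standard deviation.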

MsJHEH [5] = biological target: T3, MsJHEH; test: Partition assay with radiolabeled general epoxide substrates, MsJHEH; assay type: biochemical; settings: 100 mM sodium phosphate, pH 8.0, 50 μM substrate, 1% ethanol, 0.1 mg ml^−1 BSA, 30°C; corrected for background hydrolysis
How it was run: as §2

Hv-mEH1 [6] = biological target: T1, Hv-mEH1; test: JH III partition assay and kinetic constant determination, Hv-mEH1; assay type: biochemical, Heliothis virescens
How it was run: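 Recombinant enzyme expressed in baculovirus-infected High Five cells (MOI 0.5, 27°C, harvested 65 h p.i.). Used the Triton X-100-solubilized microsomal supernatant. Tritiated JH III partition assay at eight concentrations (96 to 11,190 nM), with 1% ethanol and 0.1 mg ml−1 BSA. Ran 5 to 30 min with ≤15% hydrolysis, non-enzymatic background subtracted. KM/Vmax fitted by enzyme kinetics, triplicate, repeated three times.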

MsJHEH [7] = biological target: T3, MsJHEH; settings: cited from earlier work
Bommo-JHEH = settings: ref Zhang et al., 2005; cited from earlier work
[8] = biological target: T2, hmEH (human microsomal EH, EPHX1); settings: 25 μM CMNGC; ref Morisseau et al., 2011; cited from earlier work

In the case of `COc1ccc2cc(C(C#N)OC(=O)C[C@@H]3O[C@H]3c3ccccc3)ccc2c1` (relative stereo) [MNPE, cyano(2-methoxynaphthalen-6-yl)methyl trans-(2-(3-phenyloxiran-2-yl))acetate], the “Specific Activity Hv-mEH1 with fluorescent substrates” value (Hv-mEH1 [1]) is reported as 138 ± 9 nmol/min/mg, the “Specific Activity hmEH with fluorescent substrates” value [2] is reported as < 1.0 nmol/min/mg and the “Specific Activity MsJHEH with fluorescent substrates” value (MsJHEH [3]) is reported as 8.9 ± 0.4 nmol/min/mg.
In the case of `COc1ccc2cc(C(C#N)OC(=O)OC[C@@H]3O[C@H]3c3ccccc3)ccc2c1` (relative stereo) [MNPC, cyano(6-methoxy-naphthalen-2-yl)methyl trans-[(3-phenyloxiran-2-yl)methyl] carbonate], the “Specific Activity Hv-mEH1 with fluorescent substrates” value (Hv-mEH1 [1]) is reported as 816 ± 140 nmol/min/mg, the “Specific Activity hmEH with fluorescent substrates” value [2] is reported as < 1.0 nmol/min/mg and the “Specific Activity MsJHEH with fluorescent substrates” value (MsJHEH [3]) is reported as 29 ± 18 nmol/min/mg.
For `c1ccc([C@@H]2O[C@H]2c2ccccc2)cc1` (relative stereo) [t-SO, trans-stilbene oxide], the “Specific Activity Hv-mEH1” value (Hv-mEH1 [4]) was 0.3 ± 0.01 nmol/min/mg and the “Specific Activity MsJHEH” value (MsJHEH [5]) was 2.1 ± 0.3 nmol/min/mg.
With `c1ccc(CC2OC2c2ccccc2)cc1` (stereo not drawn) [t-DPPO, trans-diphenylpropene oxide] the “Specific Activity Hv-mEH1” value (Hv-mEH1 [4]) was 0.1 ± 0.04 nmol/min/mg and the “Specific Activity MsJHEH” value (MsJHEH [5]) was 18.3 ± 4.0 nmol/min/mg.
In the case of `CC[C@@H]1O[C@H]1COC(=O)OC(C#N)c1ccc2cc(OC)ccc2c1` (relative stereo) [MNPEC, cyano-(6-methoxy-naphthalen-2-yl)-methyl trans-((3-ethyl-oxiran-2-yl)methyl) carbonate], the “Specific Activity Hv-mEH1 with fluorescent substrates” value (Hv-mEH1 [1]) is reported as 122 ± 11 nmol/min/mg, the “Specific Activity hmEH with fluorescent substrates” value [2] is reported as < 1.0 nmol/min/mg and the “Specific Activity MsJHEH with fluorescent substrates” value (MsJHEH [3]) is reported as 0.8 ± 0.1 nmol/min/mg.
For `CCC[C@@H]1O[C@H]1CC(=O)OC(C#N)c1ccc2cc(OC)ccc2c1` (relative stereo) [MNHE, cyano(2-methoxynaphthalen-6-yl)methyl trans-2-(3-propyloxiran-2-yl)acetate], the “Specific Activity Hv-mEH1 with fluorescent substrates” value (Hv-mEH1 [1]) was 1,180 ± 8 nmol min^−1 mg^−1, the “Specific Activity hmEH with fluorescent substrates” value [2] was < 1.0 nmol/min/mg and the “Specific Activity MsJHEH with fluorescent substrates” value (MsJHEH [3]) was 38 ± 3 nmol/min/mg.
With `COC(=O)/C=C(\C)CC/C=C(\C)CC[C@H]1OC1(C)C` [JH III, juvenile hormone (JH) III] the “specificity constant (kcat/KM ratio) of Hv-mEH1 for JH III” value (Hv-mEH1 [6]) was 630 M⁻¹ s⁻¹, the “Vmax of Hv-mEH1 for JH III” value (Hv-mEH1 [6]; 100 mM sodium phosphate, pH 8.0, 30°C, JH III diol formed) was 1.7 ± 0.1 nmol/min/mg and the “kcat of Hv-mEH1 for JH III” value (Hv-mEH1 [6]; calculated using estimated molecular mass of 53.1 kDa) was 0.002 s⁻¹. The “Vmax of MsJHEH for JH III” value (MsJHEH [7]; ref Severson et al., 2002) was 59 nmol/min/mg, the “specificity constant of MsJHEH for JH III” value (MsJHEH [7]; ref Touhara and Prestwich, 1993) was 290000 M⁻¹ s⁻¹ and the “specificity constant of Bommo-JHEH for JH III” value (Bommo-JHEH) was 77000 M⁻¹ s⁻¹.
For `COc1ccc2cc(C(C#N)OC(=O)OCC3CO3)ccc2c1` (stereo not drawn) [CMNGC, cyano(6-methoxy-naphthalen-2-yl)methyl oxiran-2-ylmethyl carbonate], the “Specific Activity Hv-mEH1 with fluorescent substrates” value (Hv-mEH1 [1]) is listed as 0.03 ± 0.001 nmol/min/mg, the “Specific Activity hmEH with CMNGC” value [8] is listed as 25 ± 2 ^b nmol min^−1 mg^−1 and the “Specific Activity MsJHEH with fluorescent substrates” value (MsJHEH [3]) is listed as 3.3 ± 0.2 nmol/min/mg.
With `COc1ccc2cc(C(C#N)OC(=O)OCC3OC3(C)C)ccc2c1` (stereo not drawn) [MNiPC, cyano-(6-methoxy-naphthalen-2-yl)-methyl 3,3-dimethyl-oxiranylmethyl carbonate] the “Specific Activity Hv-mEH1 with fluorescent substrates” value (Hv-mEH1 [1]) was 3.7 ± 1.1 nmol/min/mg, the “Specific Activity hmEH with fluorescent substrates” value [2] was < 1.0 nmol/min/mg and the “Specific Activity MsJHEH with fluorescent substrates” value (MsJHEH [3]) was 1.3 ± 0.5 nmol/min/mg.
With `c1ccc([C@H]2O[C@H]2c2ccccc2)cc1` [c-SO, cis-stilbene oxide] the “Specific Activity Hv-mEH1” value (Hv-mEH1 [4]) was 45.8 ± 7.0 nmol/min/mg and the “Specific Activity MsJHEH” value (MsJHEH [5]) was 3.7 ± 0.5 nmol/min/mg.
